Measurements from ChEMBL document CHEMBL1140866, “New pyrazoline bearing 4(3H)-quinazolinone inhibitors of monoamine oxidase: synthesis, biological evaluation, and structural determinants of MAO-A and MAO-B selectivity” (Bioorg Med Chem, 2009).
One block for each compound: values may come before it.

Assays:
[1] = target: T1, Amine oxidase [flavin-containing] B (Rattus norvegicus, UniProt P19643); experiment: Inhibition of MAO-B in rat liver homogenate after 60 mins by Lineweaver-Burke plot; assay type: tissue-based; details: for Activity: rat, 1 h, TDE = time-dependent effect
T1 sequence (P19643 whole entry): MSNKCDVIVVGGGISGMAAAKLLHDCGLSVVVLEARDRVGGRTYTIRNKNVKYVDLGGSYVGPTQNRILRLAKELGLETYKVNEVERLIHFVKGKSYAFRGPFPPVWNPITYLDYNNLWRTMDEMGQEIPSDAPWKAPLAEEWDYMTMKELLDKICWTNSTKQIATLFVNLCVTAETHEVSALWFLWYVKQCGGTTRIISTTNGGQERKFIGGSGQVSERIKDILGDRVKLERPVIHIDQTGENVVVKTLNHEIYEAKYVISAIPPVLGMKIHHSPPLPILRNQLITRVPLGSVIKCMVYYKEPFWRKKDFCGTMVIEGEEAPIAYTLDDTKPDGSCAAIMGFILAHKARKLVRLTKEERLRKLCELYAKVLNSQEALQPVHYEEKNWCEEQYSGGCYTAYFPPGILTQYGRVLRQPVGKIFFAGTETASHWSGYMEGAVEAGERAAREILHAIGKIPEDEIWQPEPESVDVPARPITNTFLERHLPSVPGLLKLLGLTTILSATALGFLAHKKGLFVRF

[2] = tested on: Mus musculus; experiment: Antidepressant activity in albino mouse assessed as immobility time at 100 mg/kg, ip by forced swim test; assay type: functional; details: route intraperitoneal
Method in brief: (§1)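 Mice given compounds i.p. at 100 mg/kg in DMSO/water (1:4), about 0.1 mL, 1 h before testing; controls got 0.1 mL vehicle; n = 7–8. Housed eight per cage, 20 ± 2 °C, 12 h light/dark. Each animal did the plus-maze first, then forced swim.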

[3] = target: T2, Amine oxidase [flavin-containing] A (Rattus norvegicus, UniProt P21396); experiment: Inhibition of MAO-A in rat liver homogenate after 60 mins by Lineweaver-Burke plot; assay type: tissue-based; details: for Activity: rat, 1 h, TDE = time-dependent effect
T2 sequence (P21396 whole entry): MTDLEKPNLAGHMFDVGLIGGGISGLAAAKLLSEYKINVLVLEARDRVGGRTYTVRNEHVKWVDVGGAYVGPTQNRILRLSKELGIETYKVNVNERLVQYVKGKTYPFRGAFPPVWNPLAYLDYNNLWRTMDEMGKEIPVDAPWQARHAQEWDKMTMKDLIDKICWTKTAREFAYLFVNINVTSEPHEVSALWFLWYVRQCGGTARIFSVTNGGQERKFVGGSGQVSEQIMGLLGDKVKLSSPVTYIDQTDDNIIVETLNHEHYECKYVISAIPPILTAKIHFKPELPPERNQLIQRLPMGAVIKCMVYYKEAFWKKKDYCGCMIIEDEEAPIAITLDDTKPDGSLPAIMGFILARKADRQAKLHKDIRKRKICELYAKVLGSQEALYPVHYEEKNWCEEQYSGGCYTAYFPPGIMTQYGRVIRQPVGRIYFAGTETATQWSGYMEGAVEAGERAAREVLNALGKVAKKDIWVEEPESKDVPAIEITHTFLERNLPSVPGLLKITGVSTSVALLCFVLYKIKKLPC

[4] = tested on: Mus musculus; experiment: Anxiolytic activity in albino mouse assessed as total number of entries into arms at 100 mg/kg, ip by plus-maze test; assay type: functional; details: route intraperitoneal; method in brief: as §1
[5] = tested on: Mus musculus; experiment: Anxiolytic activity in albino mouse assessed as time spent on closed arm at 100 mg/kg, ip by plus-maze test; assay type: functional; design: unit not given here; details: route intraperitoneal; method in brief: as §1
[6] = target: T2, Amine oxidase [flavin-containing] A; experiment: Inhibition of MAO-A in rat liver homogenate after 60 mins by residual activity plot; assay type: tissue-based
[7] = target: T1, Amine oxidase [flavin-containing] B; experiment: Inhibition of MAO-B in rat liver homogenate after 60 mins by residual activity plot; assay type: tissue-based
[8] = tested on: Mus musculus; experiment: Anxiolytic activity in albino mouse assessed as time spent on closed arm at 5 mg/kg, ip by plus-maze test; assay type: functional; details: route intraperitoneal
[9] = tested on: Mus musculus; experiment: Anxiolytic activity in albino mouse assessed as total number of entries into arms at 5 mg/kg, ip by plus-maze test; assay type: functional; details: route intraperitoneal
[10] = tested on: Mus musculus; experiment: Antidepressant activity in albino mouse assessed as immobility time at 5 mg/kg, ip by forced swim test; assay type: functional; details: route intraperitoneal

SMILES: Cc1ccc(C2=NN(c3nc4ccccc4c(=O)n3C)C(c3cccs3)C2)cc1 (centres undefined)
- Ki [1]: 90.7 µM
- Activity [1]: tde
- Activity [2]: 74.14%
- Ki [3]: 130 µM
- Activity [3]: tde
- arm entries [4]: 5.14 entries
- Activity [5]: 188.14
- IC50 [6]: 415 µM
- IC50 [7]: 70.8 µM

SMILES: CCOc1ccc(/C=C/C(=N/Nc2nc3ccccc3c(=O)n2C)c2ccccc2)cc1
- Ki [1]: 30.6 µM
- Activity [1]: tde
- Activity [2]: 90.23%
- Ki [3]: 80.1 µM
- Activity [3]: tde
- arm entries [4]: 5.75 entries
- Activity [5]: 218.88
- IC50 [6]: 29 µM
- IC50 [7]: 429 µM

SMILES: COc1ccc(/C=C/C(=N/Nc2nc3ccccc3c(=O)n2C)c2ccccc2)cc1OC
- Ki [1]: 65.1 µM
- Activity [1]: tde
- Activity [2]: 130.57%
- Ki [3]: 90.7 µM
- Activity [3]: tde
- arm entries [4]: 5.63 entries
- Activity [5]: 209.63
- IC50 [6]: 68 µM
- IC50 [7]: 470 µM

SMILES: Cn1c(N2N=C(c3ccc(Cl)cc3)CC2c2cccs2)nc2ccccc2c1=O (centres undefined)
- Ki [1]: 25.6 µM
- Activity [1]: tde
- Activity [2]: 61.83%
- Ki [3]: 65.3 µM
- Activity [3]: tde
- arm entries [4]: 2.29 entries
- Activity [5]: 244.5
- IC50 [6]: 420 µM
- IC50 [7]: 27.6 µM

SMILES: Cc1ccc(C2=NN(c3nc4ccccc4c(=O)n3C)C(c3ccco3)C2)cc1 (centres undefined)
- Ki [1]: 88.6 µM
- Activity [1]: tde
- Activity [2]: 64%
- Ki [3]: 140 µM
- Activity [3]: tde
- arm entries [4]: 9 entries
- Activity [5]: 208.57
- IC50 [6]: 410 µM
- IC50 [7]: 77.1 µM

SMILES: Cn1c(N2N=C(c3ccccc3)CC2c2ccc(Cl)cc2)nc2ccccc2c1=O (centres undefined)
- Ki [1]: 18.4 µM
- Activity [1]: tde
- Activity [2]: 42.37%
- Ki [3]: 2.7 µM
- Activity [3]: tde
- arm entries [4]: 4.12 entries
- Activity [5]: 154.75
- IC50 [6]: 3.7 µM
- IC50 [7]: 416 µM

SMILES: Cn1c(N/N=C(/C=C/c2ccc(Br)cc2)c2ccccc2)nc2ccccc2c1=O
- Ki [1]: 69.6 µM
- Activity [1]: tde
- Activity [2]: 65.57%
- Ki [3]: 40.3 µM
- Activity [3]: tde
- arm entries [4]: 3.87 entries
- Activity [5]: 218.71
- IC50 [6]: 30.5 µM
- IC50 [7]: 487 µM

SMILES: Cn1c(N2N=C(c3ccccc3)CC2c2ccccc2)nc2ccccc2c1=O (centres undefined)
- Ki [1]: 25.2 µM
- Activity [1]: tde
- Activity [2]: 27%
- Ki [3]: 9.9 µM
- Activity [3]: tde
- arm entries [4]: 4.37 entries
- Activity [5]: 222.27
- IC50 [6]: 9.46 µM
- IC50 [7]: 410 µM

The next compounds have a lower Ki [1] than those just listed; values first:

- Ki [1]: 1.48 µM
- Activity [1]: tde
- Ki [3]: 6.8 µM
- Activity [3]: tde
- IC50 [6]: 418 µM
- IC50 [7]: 2.03 µM
SMILES: COc1ccc(C2=NN(c3nc4ccccc4c(=O)n3C)C(c3ccco3)C2)cc1 (centres undefined)
- Activity [2]: 69%
- arm entries [4]: 5.57 entries
- Activity [5]: 226

- Ki [1]: 9.9 µM
- Activity [1]: tde
- Ki [3]: 1.03 µM
- Activity [3]: tde
- IC50 [6]: 4.51 µM
- IC50 [7]: 400 µM
SMILES: COc1ccc(C2CC(c3ccccc3)=NN2c2nc3ccccc3c(=O)n2C)cc1 (centres undefined)
- Activity [2]: 58%
- arm entries [4]: 5.37 entries
- Activity [5]: 162.43

- Ki [1]: 5.8 µM
- Activity [1]: tde
- Ki [3]: 0.9 µM
- Activity [3]: tde
- IC50 [6]: 1.02 µM
- IC50 [7]: 400 µM
SMILES: Cn1c(N2N=C(c3ccccc3)CC2c2cccc(Cl)c2)nc2ccccc2c1=O (centres undefined)
- Activity [2]: 26.25%
- arm entries [4]: 3.75 entries
- Activity [5]: 218.25

- Ki [1]: 7.9 µM
- Activity [1]: tde
- Ki [3]: 2.56 µM
- Activity [3]: tde
- IC50 [6]: 4.51 µM
- IC50 [7]: 484 µM
SMILES: Cc1ccc(C2CC(c3ccccc3)=NN2c2nc3ccccc3c(=O)n2C)cc1 (centres undefined)
- Activity [2]: 43.25%
- arm entries [4]: 3.87 entries
- Activity [5]: 178.25

- Ki [1]: 9.25 µM
- Activity [1]: tde
- Ki [3]: 28.7 µM
- Activity [3]: tde
- IC50 [6]: 450 µM
- IC50 [7]: 7.22 µM
SMILES: Cn1c(N2N=C(c3ccc(Cl)cc3)CC2c2ccco2)nc2ccccc2c1=O (centres undefined)
- Activity [2]: 74%
- arm entries [4]: 4.86 entries
- Activity [5]: 204

- Ki [1]: 10.6 µM
- Activity [1]: tde
- Ki [3]: 1.17 µM
- Activity [3]: tde
- IC50 [6]: 1.68 µM
- IC50 [7]: 485 µM
SMILES: Cn1c(N2N=C(c3ccccc3)CC2c2ccc(Br)cc2)nc2ccccc2c1=O (centres undefined)
- Activity [2]: 65.12%
- arm entries [4]: 3.25 entries
- Activity [5]: 230

- Ki [1]: 16.3 µM
- Activity [1]: tde
- Ki [3]: 25.3 µM
- Activity [3]: tde
- IC50 [6]: 440 µM
- IC50 [7]: 15.2 µM
SMILES: COc1ccc(C2=NN(c3nc4ccccc4c(=O)n3C)C(c3cccs3)C2)cc1 (centres undefined)
- Activity [2]: 61.13%
- arm entries [4]: 5.13 entries
- Activity [5]: 248.5

- Ki [1]: 10.2 µM
SMILES: O=C(NCCN1CCOCC1)c1ccc(Cl)cc1 [MOCLOBEMIDE]
- Activity [8]: 250.72%
- arm entries [9]: 6.15 entries
- Activity [10]: 54.3%
